Screens (PubChem BioAssay)
Shown are actives, neighbours in structure and some others; about 2.2% of the full set was active somewhere.
DAGLB inh – blocks human DAGLB lipase activity; Q8NCG7; inhibition, % at 5.17 µM; 340,000 compounds, 0.059% hits; HEK293T DAGLB membrane lysate, EnzChek fluorogenic substrate; in the data active means inhibition above about 34%;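 further: 0% = enzyme with vehicle and 100% = wells lacking enzyme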
GRK2 aptamer HTS – inhibitors of human GRK2 displacing RNA aptamer. bead flow cytometry, FAM-aptamer displacement from GRK2. 330,000 compounds, 0.59% hits. inhibition of aptamer binding, % at 10 µM. AID 488847;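 active means inhibition of aptamer binding above 40%, roughly 3 SD of noise, on plates passing a quality check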;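 further: median bead fluorescence of bound FAM aptamer so fluorescent compounds give negative values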
DNA FID counter – displaces DNA intercalator in HCV helicase counter-screen; 290,000 compounds, 0.17% hits; AID 1845; DNA fluorescent intercalator displacement, fluorescence; inhibition, % at 7.9 µM; in the data active means inhibition above about 37%;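 further: 0% = vehicle and 100% = reference compound; higher means more ethidium bromide displaced from hairpin DNA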
GPR7 antagonist – human neuropeptides B/W receptor 1 antagonism; 290,000 compounds, 1.1% hits; P48145; inhibition, % at 4.4 µM; AID 1861; GPR7-expressing cells, fluorescence antagonist assay; in the data active means inhibition above about 16%, passing the limit was not always enough;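 further: cells stimulated with the agonist NPW; 0% = agonist with vehicle and 100% = vehicle without agonist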
Target sequence (P48145 whole entry, looked up): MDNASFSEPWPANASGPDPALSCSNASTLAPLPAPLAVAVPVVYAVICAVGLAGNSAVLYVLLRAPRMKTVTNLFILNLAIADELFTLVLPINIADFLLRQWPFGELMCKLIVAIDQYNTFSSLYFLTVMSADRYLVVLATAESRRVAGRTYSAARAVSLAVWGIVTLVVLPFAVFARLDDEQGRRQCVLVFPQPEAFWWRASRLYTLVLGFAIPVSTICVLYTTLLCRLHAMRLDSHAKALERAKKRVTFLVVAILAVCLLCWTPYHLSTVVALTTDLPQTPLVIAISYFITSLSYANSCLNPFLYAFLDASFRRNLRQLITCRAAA
NS3 helicase inh – inhibitors of Hepatitis C virus NS3 helicase | 290,000 compounds, 0.56% hits | inhibition, % at 10.9 µM | NS3 helicase DNA unwinding, Cy5 molecular beacon fluorescence;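 active means inhibition above the mean of all tested compounds plus 3 SD, set per campaign, cut at about 35% in these data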;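 further: 0% = DMSO wells and 100% = thioflavine S control wells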
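Test system: hepatitis C virus NS3 helicase domain fragment enzyme. Also added: annealed dual-labelled DNA beacon duplex, ATP-started. Timing: 60 min unwinding reaction at 25 °C after ATP addition. Technique: Cy5 fluorescence. Measure: % inhibition of unwinding.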
core dimer inh – HCV core protein dimerization inhibition; 300,000 compounds, 0.33% hits; AID 1899; TR-FRET GST/Flag-core106 dimerization, 1536-well; inhibition, % at 5 µM;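 active means inhibition above the mean of all tested compounds plus 3 SD, set per screening campaign, cut at about 45% in these data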
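Assay system: GST-tagged and Flag-tagged HCV core protein residues 1-106 / Times: compound-protein-antibody incubation 4 h at 22.5 °C / Signal: time-resolved FRET, ex 340 nm, em 617 and 671 nm / Evaluation: % inhibition based on acceptor/donor emission ratio / Benchmarks: wells lacking GST-core106 and wells with excess unlabelled core106 / Repeats: singlicate, one well per compound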
* hit, by the source's call; i = inactive; / = not tested or not shown.

SMILES	DAGLB inh	GRK2 aptamer HTS	DNA FID counter	GPR7 antagonist	NS3 helicase inh	core dimer inh
O=C(CSCC(=O)NC1CC1)Nc1ccc2ccccc2c1	1.8	/	-4.0	20.0*	6.7	/
CCOc1ccccc1N1Cc2cc(C)c(C)cc2C1	-2.3	15.0	-14.0	-15.2	-4.5	66.7*
C=CCOC(=O)C1=C(C)N=C2SCCC(=O)N2C1c1ccc(OC(=O)c2ccco2)cc1 (stereo unspecified)	-4.5	0.0	-32.8	25.5*	-2.0	6.3
Cc1ccc(Cl)cc1NC(=O)C[n+]1ccc(Cc2ccc([N+](=O)[O-])cc2)cc1	0.4	0.0	39.7*	1.2	-78.6	-2.2
CN(C(=S)NC(=O)C12CC3CC(CC(C3)C1)C2)c1ccc(O)cc1	-1.2	59.0*	/	/	/	/
Cn1cnnc1SCC(=O)Nc1ccc(Oc2ccccc2)cc1	-0.3	0.0	-9.7	-7.7	-16.2	-0.2
N#CC1=C(c2ccc(-c3ccccc3)cc2)COC1=O	0.6	3.0	-13.6	-22.3	26.6	51.9*
Cc1nn(CC(=O)N2CCCCCC2)c(=O)c2cc3occc3n12	-0.4	0.0	-6.5	-7.7	7.9	6.0
N=C1/C(=C/c2cccn2Cc2ccc(Cl)cc2)C(=O)N=C2SC=CN12	2.6	0.0	-0.2	-9.9	1.0	6.6
CCCCCc1nnc(NC(=O)Cc2cccs2)s1	1.2	8.0	-19.2	-3.0	8.9	70.8*
Cc1cccc(OCCSc2nc3ncnc(N)c3[nH]2)c1	-1.3	0.0	-1.0	16.3*	-4.7	-15.9
CCOC(=O)[C@@H]1[C@H]2COc3ccc(Br)cc3[C@@H]2N2C(=O)N(c3ccc(C(F)(F)F)cc3)C(=O)[C@@]12C	-7.5	2.0	-18.1	-6.8	-39.3	-9.9
Cc1cc(C)n(-c2nc(NCCO)c3c4c(sc3n2)CCCC4)n1	1.8	9.0	-15.0	-2.8	-6.9	2.0
Cc1ccc2[nH]c(C(=O)N3CCC(C(N)=O)CC3)cc2c1	1.4	2.0	-2.1	-16.8	3.5	4.2
S=C(NCc1ccccc1)N1CCN(c2cccc(Cl)c2)CC1	3.0	2.0	-5.7	31.8*	0.6	1.7
CCn1c(CNC(=O)c2ccccc2F)nnc1SCC(=O)NC1CCCCC1	-0.6	1.0	-9.6	-5.9	10.8	2.0
O=C(NCc1ccco1)C1Cc2ccccc2CN1S(=O)(=O)c1ccccc1F (stereo unspecified)	1.2	0.0	-18.7	-2.3	21.5	55.1*
Cc1onc(-c2ccccc2)c1C(=O)Nc1sc2c(c1C#N)CCC2	-1.2	3.0	-12.4	-4.3	7.5	15.1
NS(=O)(=O)c1ccc(CNC(=O)Cn2nc(C(F)F)cc2C(F)F)cc1	3.1	0.0	/	/	/	/
Cc1cccc2c(=O)n3c(cc12)-c1[nH]c2ccccc2c1CC3	2.5	/	/	/	/	/
N#Cc1c(NC(=O)CN2CCN(S(=O)(=O)c3ccc4c(c3)OCCO4)CC2)sc2c1CCC2	-0.7	0.0	-1.3	-8.5	1.8	70.8*
COCCn1c(=N)c(C(=O)NCCc2ccc(OC)cc2)cc2c(=O)n3cccc(C)c3nc21	4.3	1.0	14.2	-5.4	-4.5	10.0
Cc1ccc(N2C(=O)c3cccc4c(N)ccc(c34)C2=O)c2cccnc12	-239.3	0.0	-1.1	18.8*	0.3	-4.1
COc1ccc(OCC(=O)Nc2ccc(Cl)cc2)cc1	-10.9	4.0	-5.3	12.0	1.1	-0.2
COc1ccnc(Oc2ccc(F)cc2)c1C(=O)N/C=N/OCc1ccccc1	0.7	2.0	-31.2	9.4	0.1	2.2
SMILES	DAGLB inh	GRK2 aptamer HTS	DNA FID counter	GPR7 antagonist	NS3 helicase inh	core dimer inh
Cc1ccc(NC(=O)C(C)c2ccc([N+](=O)[O-])cc2)cc1Cl (stereo unspecified)	-2.1	0.0	21.1	40.1*	12.2	-2.9
N#CCC(=O)N/N=C/c1ccc(N2N=C(c3ccccc3)CC2c2ccccc2)cc1 (stereo unspecified)	2.5	67.0*	-23.5	-5.8	20.9	10.8
COc1ccc(NC(=O)n2ncc3cc(Cl)ccc32)cc1OC	-1.6	1.0	-3.6	23.6	-5.2	-4.6
CC1=C/C(=N\OS(=O)(=O)c2ccccc2)C(C(C)C)=CC1=O	2.0	0.0	-1.8	43.8*	-2.5	-8.0
CN(C(=O)CSc1nnnn1-c1ccc(O)cc1)C1CCS(=O)(=O)C1 (stereo unspecified)	2.5	0.0	0.8	4.5	1.4	1.9
CCOC(=O)CSc1c(-c2ccc(Cl)cc2)[nH]c2ccccc12	-2.7	0.0	3.4	-11.4	0.6	i
CCn1cc(C(=O)NCCCN(C)C)c(=O)c2cc(F)c(N3CCN(C)CC3)cc21	0.9	1.0	68.4*	-5.1	17.9	-2.5
